Active and inactive are the calls of the source. The calls are words filed in the database; no cut-off is given here.
What was measured:
[1] = (§1) Inhibition of TNF-alpha-induced NFkappaB nuclear translocation in human A549 cells preincubated for 30 mins before TNFalpha challenge and measured 30 post TNFalpha challenge by fluorescence method; type: cell-based
[2] = test system: A549; test: Growth inhibition of human A549 cells after 48 hrs by sulforhodamine B assay; type: functional; details: A549, 48 h
[3] = target: T1, Inhibitor of NF-kappa-B kinase (IKK) (Homo sapiens, UniProt O14920+O15111+Q9Y6K9); test: Inhibition of IKK in human A549 cells assessed as inhibition of TNF-alpha-induced IkappaB phosphorylation preincubated for 30 mins before TNFalpha challenge; type: cell-based
In short: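 A549 cells pretreated 30 min with compounds before TNFα (10 ng/ml). Whole-cell NP-40 lysates prepared 7 min after TNFα, run on 12.5% SDS-PAGE and Western blotted with anti-pS32 IκB antibody. Membrane then stripped and reprobed for total IκB.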

[4] = Growth inhibition of human NCI-H1944 cells after 72 hrs by alamar blue method; type: functional; details: NCI-H1944, 72 h
In short: (§2)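 Cells kept in RPMI with 10% FBS and penicillin/streptomycin at 37°C, 5% CO2. Plated in 384-well format, dosed the next day, then incubated 72 hr before Alamar Blue read-out. GI50 is the concentration lowering viability by 50% versus solvent-vehicle control cells at the end of incubation.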

[5] = test system: A549; test: as §1; type: cell-based
[6] = test system: A549; test: Growth inhibition of human A549 cells after 72 hrs by alamar blue method; type: functional; details: A549, 72 h; in short: as §2
[7] = test system: NCI-H460; test: Growth inhibition of human H460 cells after 72 hrs by alamar blue method; type: functional; details: NCI-H460, 72 h; in short: as §2
[8] = target: T1, Inhibitor of NF-kappa-B kinase (IKK); test: Inhibition of IKK in human A549 cells assessed as inhibition of TNF-alpha-induced IkappaB degradation at 0.5 to 25 uM preincubated for 4 hrs before TNFalpha challenge measured after 20 mins by Western blot analysis; type: cell-based
In short: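 A549 cells pretreated with compounds at indicated doses, then TNFα (10 ng/ml) added for a further 20 min. Cells lysed in NP-40 buffer (1.0% NP-40, 10 mM Hepes pH 7.4, 150 mM NaCl, phosphatase and protease inhibitors). Equal lysate volumes run on 12.5% SDS-PAGE, transferred to nitrocellulose, milk-blocked, and total IκB detected by Western blot.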

[9] = target: T2, Inhibitor of nuclear factor kappa-B kinase subunit beta (Homo sapiens) (UniProt O14920); test: Inhibition of recombinant IKK-beta assessed as inhibition of incorporation of [gamma32P] to GST-IkappaBalpha after 30 mins by scintillation counting
T2 sequence (whole entry): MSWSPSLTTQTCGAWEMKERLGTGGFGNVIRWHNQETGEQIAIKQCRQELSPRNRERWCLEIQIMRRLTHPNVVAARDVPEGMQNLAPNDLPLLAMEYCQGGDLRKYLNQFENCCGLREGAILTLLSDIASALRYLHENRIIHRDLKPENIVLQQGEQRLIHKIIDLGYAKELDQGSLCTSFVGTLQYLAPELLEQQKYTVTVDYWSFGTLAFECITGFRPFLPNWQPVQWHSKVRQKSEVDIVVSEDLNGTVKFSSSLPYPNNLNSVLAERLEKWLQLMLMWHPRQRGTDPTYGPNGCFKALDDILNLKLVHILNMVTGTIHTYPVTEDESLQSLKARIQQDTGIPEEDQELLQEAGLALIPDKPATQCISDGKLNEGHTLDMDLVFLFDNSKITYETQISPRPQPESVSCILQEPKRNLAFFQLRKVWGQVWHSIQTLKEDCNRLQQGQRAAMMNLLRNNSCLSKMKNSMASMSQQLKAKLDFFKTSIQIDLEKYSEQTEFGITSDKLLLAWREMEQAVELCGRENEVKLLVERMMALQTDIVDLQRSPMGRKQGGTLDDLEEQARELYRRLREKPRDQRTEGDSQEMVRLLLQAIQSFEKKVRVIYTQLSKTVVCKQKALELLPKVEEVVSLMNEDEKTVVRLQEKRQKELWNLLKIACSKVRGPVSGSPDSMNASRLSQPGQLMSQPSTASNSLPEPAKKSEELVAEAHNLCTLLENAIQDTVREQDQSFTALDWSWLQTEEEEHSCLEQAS
In short: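 Activated recombinant IKKβ (40 ng) preincubated with compounds 30 min at room temperature in MOPS buffer pH 7.0. Reaction started with Mg-ATP mix (100 μM ATP, 15 mM MgCl2), 5 μg GST-IκBα and 0.5 μCi [γ-32P]ATP in 25 μl, run 30 min at 30°C. Stopped by boiling in SDS buffer, resolved by 12.5% SDS-PAGE, autoradiographed. Excised bands quantified by scintillation counting.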

[10] = test system: NCI-H157; test: Growth inhibition of human NCI-H157 cells after 72 hrs by alamar blue method; type: functional; details: NCI-H157, 72 h; in short: as §2
[11] = test system: A549; test: Anticlonogenic activity against human A549 cells assessed as inhibition of colony formation of cells treated at 0.2 uM with test compound after cell plating and every 3 days thereafter and measured on day 9 after colonies formed by SRB assay; type: functional
In short: (§3)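 A549 cells plated at 200 cells/well, incubated overnight, then exposed to compound or DMSO vehicle; medium and compound renewed every 3 days. On day 9, colonies fixed with 10% TCA for 30 min at 4°C, water-washed, SRB-stained and rinsed with 1% acetic acid. Plates scanned, colonies counted and normalized to DMSO control.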

[12] = test system: A549; test: Anticlonogenic activity against human A549 cells assessed as inhibition of colony formation of cells treated at 0.4 uM with test compound after cell plating and every 3 days thereafter and measured on day 9 after colonies formed by SRB assay; type: functional; in short: as §3
[13] = test system: A549; test: Anticlonogenic activity against human A549 cells assessed as inhibition of colony formation of cells treated at 4 uM with test compound after cell plating and every 3 days thereafter and measured on day 9 after colonies formed by SRB assay; type: functional, cell-based; in short: as §3

T1 sequence (O15111 whole entry, one chain of several): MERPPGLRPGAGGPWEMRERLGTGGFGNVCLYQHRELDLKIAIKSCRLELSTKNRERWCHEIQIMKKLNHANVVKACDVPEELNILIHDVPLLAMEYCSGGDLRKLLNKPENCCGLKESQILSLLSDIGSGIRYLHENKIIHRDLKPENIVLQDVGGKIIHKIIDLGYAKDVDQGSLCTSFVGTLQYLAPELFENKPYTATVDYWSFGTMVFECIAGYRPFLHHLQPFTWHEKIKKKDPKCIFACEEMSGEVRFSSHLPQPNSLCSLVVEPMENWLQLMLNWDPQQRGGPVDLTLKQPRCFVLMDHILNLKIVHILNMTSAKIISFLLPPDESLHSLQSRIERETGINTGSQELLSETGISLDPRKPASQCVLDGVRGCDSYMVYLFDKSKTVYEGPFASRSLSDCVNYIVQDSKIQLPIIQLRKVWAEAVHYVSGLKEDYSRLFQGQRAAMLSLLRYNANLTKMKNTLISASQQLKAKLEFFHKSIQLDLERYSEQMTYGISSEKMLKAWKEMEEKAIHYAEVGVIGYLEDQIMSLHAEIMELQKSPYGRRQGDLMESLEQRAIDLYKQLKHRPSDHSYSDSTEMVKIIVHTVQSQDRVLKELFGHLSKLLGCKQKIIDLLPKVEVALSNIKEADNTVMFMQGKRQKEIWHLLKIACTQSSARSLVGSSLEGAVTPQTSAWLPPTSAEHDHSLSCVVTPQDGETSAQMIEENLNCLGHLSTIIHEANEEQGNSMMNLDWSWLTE
T1 sequence (Q9Y6K9 whole entry, one chain of several): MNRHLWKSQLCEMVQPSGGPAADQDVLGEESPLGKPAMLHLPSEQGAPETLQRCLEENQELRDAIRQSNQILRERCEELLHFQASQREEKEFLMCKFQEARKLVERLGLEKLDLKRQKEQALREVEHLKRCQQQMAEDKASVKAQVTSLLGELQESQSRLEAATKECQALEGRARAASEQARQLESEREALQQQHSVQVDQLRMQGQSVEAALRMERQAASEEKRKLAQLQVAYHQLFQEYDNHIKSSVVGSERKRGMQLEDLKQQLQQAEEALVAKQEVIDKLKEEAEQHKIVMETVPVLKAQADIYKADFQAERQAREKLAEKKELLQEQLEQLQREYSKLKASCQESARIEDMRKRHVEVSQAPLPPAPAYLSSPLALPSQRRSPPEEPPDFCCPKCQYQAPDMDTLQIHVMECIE

| IC50 [1] | GI50 [2] | Compound | also measured |
| --- | --- | --- | --- |
| 4900 nM | 630 nM | CCc1ccc(C=C(C(=O)/C=C/c2ccc(OC)c(OC)c2)C(=O)/C=C/c2ccc(OC)c(OC)c2)cc1 | – |
| 8500 nM | > 25000 nM | Cc1ccc(/C=C/C(=O)/C=C(O)/C=C/c2ccc(C)o2)o1 | – |
| 3000 nM | 1640 nM | COc1ccc(/C=C/C(=O)C(=Cc2ccc(O)c(OC)c2)C(=O)/C=C/c2ccc(OC)cc2)cc1 | – |
| 1400 nM | 360 nM | COc1cc(/C=C/C(=O)C(=Cc2cccc(F)c2)C(=O)/C=C/c2ccc(O)c(OC)c2)ccc1O | – |
| 3300 nM | 930 nM | COc1ccc(/C=C/C(=O)C(=Cc2ccc(OC)c(OC)c2)C(=O)/C=C/c2ccc(OC)cc2)cc1 | – |
| 9000 nM | 1210 nM | COc1ccc(/C=C/C(=O)/C=C/c2cc(OC)c(OC)c(OC)c2)cc1OC | – |
| > 40000 nM | > 25000 nM | COc1ccc(/C=C/C(=O)C(=CO)C(=O)/C=C/c2ccc(OC)cc2)cc1 | – |
| 4800 nM | 530 nM | COc1cc(/C=C/C(=O)/C(=C/c2cc(OC)c(OC)c(OC)c2)C(C)=O)cc(OC)c1OC | – |
| 39300 nM | > 25000 nM | COc1cc(/C=C/C(=O)C(=CO)C(=O)/C=C/c2ccc(OC(C)=O)c(OC)c2)ccc1OC(C)=O | – |
| 2800 nM | 1310 nM | COc1ccc(/C=C/C(=O)C(=Cc2ccc(C)o2)C(=O)/C=C/c2ccc(OC)c(OC)c2)cc1OC | – |
| 1100 nM | 550 nM | COc1ccc(/C=C/C(=O)C(=Cc2ccc(F)cc2)C(=O)/C=C/c2ccc(OC)c(OC)c2)cc1OC | IC50 [3]: 2200 nM; GI50 [4]: 280 nM; inhibition [5]: Dose-dependent effect; GI50 [6]: 700 nM; GI50 [7]: 270 nM; inhibition [8]: Active; inhibition [9]: Dose-dependent effect; GI50 [10]: 280 nM; inhibition at 0.2 µM [11]: 50% |
| 1000 nM | 690 nM | COc1ccc(C=C(C(=O)/C=C/c2ccc(O)c(OC)c2)C(=O)/C=C/c2ccc(O)c(OC)c2)c(OC)c1 | – |
| > 40000 nM | > 25000 nM | O=C(/C=C(O)/C=C/c1ccco1)/C=C/c1ccco1 | – |
| 3800 nM | 1120 nM | COc1ccc(/C=C/C(=O)C(=Cc2cc(OC)c(OC)c(OC)c2)C(=O)/C=C/c2ccc(OC)cc2)cc1 | – |
| 1700 nM | 420 nM | COc1cc(/C=C/C(=O)C(=Cc2cccc(OC)c2OC)C(=O)/C=C/c2ccc(O)c(OC)c2)ccc1O | IC50 [3]: 5000 nM; GI50 [4]: 330 nM; GI50 [6]: 930 nM; GI50 [7]: 300 nM; inhibition [8]: Active; inhibition [9]: Dose-dependent effect; GI50 [10]: 530 nM; inhibition at 0.4 µM [12]: 50% |
| > 40000 nM | 2620 nM | COc1ccc(/C=C/C(=O)C(=Cc2ccc(N(C)C)cc2)C(=O)/C=C/c2ccc(OC)c(OC)c2)cc1OC | – |
| 1500 nM | 670 nM | COc1ccc(/C=C/C(=O)C(=Cc2cccc(OC)c2OC)C(=O)/C=C/c2ccc(OC)c(OC)c2)cc1OC | – |
| 1300 nM | 640 nM | COc1cccc(C=C(C(=O)/C=C/c2ccc(O)c(OC)c2)C(=O)/C=C/c2ccc(O)c(OC)c2)c1 | – |

| IC50 [1] | GI50 [2] | Compound | also measured |
| --- | --- | --- | --- |
| 1400 nM | 420 nM | COc1ccc(/C=C/C(=O)C(=Cc2ccc(O)cc2)C(=O)/C=C/c2ccc(OC)c(OC)c2)cc1OC | – |
| 1800 nM | 550 nM | CCc1ccc(C=C(C(=O)/C=C/c2ccc(O)c(OC)c2)C(=O)/C=C/c2ccc(O)c(OC)c2)cc1 | – |
| 2700 nM | 780 nM | COc1cc(/C=C/C(=O)C(=Cc2ccc(F)cc2)C(=O)/C=C/c2ccc(O)c(OC)c2)ccc1O | – |
| > 40000 nM | 430 nM | COc1cc(/C=C/C(=O)C(=Cc2ccc(OC)c(OC)c2)C(=O)/C=C/c2ccc(O)c(OC)c2)ccc1O | – |
| 9500 nM | 15200 nM | COc1cc(/C=C/C(=O)CC(=O)/C=C/c2ccc(O)c(OC)c2)ccc1O [CURCUMIN] | GI50 [4]: 16200 nM; GI50 [6]: 9440 nM; GI50 [7]: 12100 nM; Activity [13]: Active; GI50 [10]: 19200 nM |
| > 40000 nM | > 25000 nM | COc1ccc(/C=C/C(=O)C(=CO)C(=O)/C=C/c2ccc(OC)c(OC)c2)cc1OC | – |
| 1000 nM | 370 nM | COc1ccc(C=C(C(=O)/C=C/c2cc(OC)c(OC)c(OC)c2)C(=O)/C=C/c2cc(OC)c(OC)c(OC)c2)cc1OC | – |
| 1300 nM | 580 nM | COc1ccc(/C=C/C(=O)C(=Cc2cccc(F)c2)C(=O)/C=C/c2ccc(OC)c(OC)c2)cc1OC | – |
| 1500 nM | 310 nM | COc1ccc(C=C(C(=O)/C=C/c2ccc(OC)c(OC)c2)C(=O)/C=C/c2ccc(OC)c(OC)c2)cc1OC | – |
| 1400 nM | 670 nM | COc1ccc(OC)c(C=C(C(=O)/C=C/c2ccc(O)c(OC)c2)C(=O)/C=C/c2ccc(O)c(OC)c2)c1 | – |
| 1700 nM | 650 nM | COc1ccc(C=C(C(=O)/C=C/c2ccc(OC)c(OC)c2)C(=O)/C=C/c2ccc(OC)c(OC)c2)c(OC)c1 | – |
| 7900 nM | 550 nM | COc1cc(/C=C/C(=O)/C=C/c2cc(OC)c(OC)c(OC)c2)cc(OC)c1OC | – |
| 1500 nM | 530 nM | COc1ccc(OC)c(C=C(C(=O)/C=C/c2ccc(OC)c(OC)c2)C(=O)/C=C/c2ccc(OC)c(OC)c2)c1 | – |
| > 40000 nM | > 25000 nM | COc1ccc(/C=C/C(=O)/C=C(O)/C=C/c2ccc(OC)cc2)cc1 | – |
| 1000 nM | 530 nM | COc1cc(C=C(C(=O)/C=C/c2ccc(OC)c(OC)c2)C(=O)/C=C/c2ccc(OC)c(OC)c2)ccc1O | IC50 [3]: 2800 nM; GI50 [4]: 70 nM; GI50 [6]: 720 nM; GI50 [7]: 130 nM; inhibition [8]: Active; inhibition [9]: Dose-dependent effect; GI50 [10]: 160 nM; inhibition at 0.2 µM [11]: 50% |
| 1800 nM | 230 nM | COc1ccc(/C=C/C(=O)C(=Cc2cc(OC)c(OC)c(OC)c2)C(=O)/C=C/c2ccc(OC)c(OC)c2)cc1OC | – |
| 1000 nM | 2000 nM | COc1cc(C=C(C(=O)/C=C/c2ccc(O)c(OC)c2)C(=O)/C=C/c2ccc(O)c(OC)c2)ccc1O | – |
| 24300 nM | 9310 nM | COc1cc(/C=C/C(=O)/C=C/c2sccc2C)cc(OC)c1OC | – |

| Compound | IC50 [1] | GI50 [2] | also measured |
| --- | --- | --- | --- |
| COc1ccc(/C=C/C(=O)/C=C(O)/C=C/c2ccc(OC)c(OC)c2)cc1OC [DIMETHYLCURCUMIN] | > 40000 nM | 5800 nM | – |
